According to ChEMBL document CHEMBL1142179, “Association of fluconazole area under the concentration-time curve/MIC and dose/MIC ratios with mortality in nonneutropenic patients with candidemia” (2007):
≈ marks a conversion by molar mass, not a printed value.

What was measured:
Format in all cases: functional
Candida [1] = test: Ratio of weight normalized daily dose in non-surviving candidemia patient to MIC at 24 hrs against Candida species
How it was run: (§1)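 MICs for patient Candida blood isolates were measured by CLSI M27-A2 microdilution in RPMI 1640-2% dextrose with 0.165 M MOPS, pH 7.0. Fluconazole was tested at 0.5–256 μg/ml in doubling dilutions, incubated at 35°C, and read at 24 h and 48 h by marked turbidity reduction. The fluconazole dose in mg/kg body weight was divided by the 24-h or 48-h MIC.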

Candida [2] = test: Ratio of weight normalized daily dose in surviving candidemia patient to MIC at 48 hrs against Candida species; how it was run: as §1
Homo sapiens [3] = species on record: Homo sapiens; test: Ratio of weight normalized daily dose in non-surviving candidemia patient to MIC at 48 hrs against Candida species; how it was run: as §1
Candida tropicalis [4] = test: Antimicrobial activity against Candida tropicalis at 24 hrs
How it was run: (§2)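 Bloodstream isolates from hospitalized candidemia patients, stored at −70°C and subcultured overnight on Sabouraud dextrose agar. Tested by CLSI M27-A2 broth microdilution in RPMI 1640-2% dextrose with 0.165 M MOPS, pH 7.0. Fluconazole was given as serial doubling dilutions from 0.5 to 256.0 μg/ml. Inoculum was a 0.5 McFarland suspension diluted to 2×. Plates were incubated at 35°C. MIC was read at 24 and 48 h as a marked reduction in turbidity, with ATCC 6258 and ATCC 22019 as QC strains.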

Clavispora lusitaniae [5] = test: Antimicrobial activity against Candida lusitaniae at 24 hrs; how it was run: as §2
Candida albicans [6] = test: Ratio of AUC in candidemia patient to MIC against Candida albicans
How it was run: (§3)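 Bloodstream Candida isolates came from hospitalized adults treated with fluconazole. MICs were measured by CLSI M27-A2 broth microdilution in RPMI 1640-2% dextrose with 0.165 M MOPS, pH 7.0. Fluconazole was tested in doubling dilutions of 0.5–256 μg/ml at 35°C, read at 24 and 48 h as a marked drop in turbidity. AUC is the individual dose divided by clearance estimated from creatinine clearance. The ratio is AUC divided by the 24- or 48-h MIC.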

Nakaseomyces glabratus [7] = test: Ratio of AUC in candidemia patient to MIC against Candida glabrata; how it was run: as §3
Candida parapsilosis [8] = test: Ratio of AUC in candidemia patient to MIC against Candida parapsilosis; how it was run: as §3
Candida tropicalis [9] = test: Ratio of AUC in candidemia patient to MIC against Candida tropicalis; how it was run: as §3
Clavispora lusitaniae [10] = test: Ratio of AUC in candidemia patient to MIC against Candida lusitaniae; how it was run: as §3
Candida albicans [11] = test: Ratio of weight normalized daily dose in candidemia patient to MIC against Candida albicans
How it was run: (§4)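 Fluconazole daily dose (mg/kg) of each nonneutropenic candidemia patient divided by the MIC of their bloodstream isolate. MIC by CLSI M27-A2 broth microdilution in RPMI 1640-2% dextrose, 0.165 M MOPS, pH 7.0. Serial doubling dilutions ran 0.5–256.0 μg/ml. Inoculum was a 0.5 McFarland suspension diluted to 2×. Incubated at 35°C; MIC read at 24 and 48 h as marked turbidity reduction.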

Nakaseomyces glabratus [12] = test: Ratio of weight normalized daily dose in candidemia patient to MIC against Candida glabrata; how it was run: as §1
Candida parapsilosis [13] = test: Ratio of weight normalized daily dose in candidemia patient to MIC against Candida parapsilosis; how it was run: as §1
Candida tropicalis [14] = test: Ratio of weight normalized daily dose in candidemia patient to MIC against Candida tropicalis; how it was run: as §1
Clavispora lusitaniae [15] = test: Ratio of weight normalized daily dose in candidemia patient to MIC against Candida lusitaniae; how it was run: as §1
Homo sapiens [16] = species on record: Homo sapiens; test: Mortality rate in Candida albicans infected candidemia patient
How it was run: (§5)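 Subjects were adults (≥18 y) hospitalized >48 h before a Candida-positive blood culture, enrolled 2002–2005 at two hospitals, and treated with fluconazole. Patients were excluded if fluconazole started >24 h before culture or >2 days after it. Species was identified by Vitek YBC or API 20C Aux. Mortality is given per infecting species.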

Homo sapiens [17] = species on record: Homo sapiens; test: Mortality rate in Candida glabrata infected candidemia patient; how it was run: as §5
Homo sapiens [18] = species on record: Homo sapiens; test: Mortality rate in Candida parapsilosis infected candidemia patient; how it was run: as §5
Homo sapiens [19] = species on record: Homo sapiens; test: Mortality rate in Candida tropicalis infected candidemia patient; how it was run: as §5
Homo sapiens [20] = species on record: Homo sapiens; test: Mortality rate in Candida lusitaniae infected candidemia patient; how it was run: as §5
Homo sapiens [21] = species on record: Homo sapiens; test: Mortality rate stratified by 24 hrs MIC in susceptible Candida species infected patient
How it was run: (§6)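 Patients were fluconazole-treated nonneutropenic adults with candidemia. Isolate MICs were obtained by CLSI M27-A2 broth microdilution, read at 24 or 48 h. Patients were grouped by susceptibility breakpoint category. Mortality was compared by chi-square analysis.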

Homo sapiens [22] = species on record: Homo sapiens; test: Mortality rate stratified by 48 hrs MIC in susceptible Candida species infected patient; how it was run: as §6
Homo sapiens [23] = species on record: Homo sapiens; test: Mortality rate stratified by 24 hrs MIC in dose-dependently susceptible Candida species infected patient; how it was run: as §6
Homo sapiens [24] = species on record: Homo sapiens; test: Mortality rate stratified by 48 hrs MIC in dose-dependently susceptible Candida species infected patient; how it was run: as §6
Homo sapiens [25] = species on record: Homo sapiens; test: Mortality rate stratified by 24 hrs MIC in resistant Candida species infected patient; how it was run: as §6
Homo sapiens [26] = species on record: Homo sapiens; test: Mortality rate stratified by 48 hrs MIC in resistant Candida species infected patient; how it was run: as §6
Candida [27] = test: Ratio of AUC in surviving candidemia patient to MIC at 24 hrs against Candida species; how it was run: as §3
Candida [28] = test: Ratio of AUC in surviving candidemia patient to MIC at 48 hrs against Candida species; how it was run: as §3
Candida albicans [29] = test: Antimicrobial activity against Candida albicans at 48 hrs; how it was run: as §2
Nakaseomyces glabratus [30] = test: Antimicrobial activity against Candida glabrata at 48 hrs; how it was run: as §2
Candida parapsilosis [31] = test: Antimicrobial activity against Candida parapsilosis at 48 hrs; settings: Lodderomyces parapsilosis; how it was run: as §2
Candida tropicalis [32] = test: Antimicrobial activity against Candida tropicalis at 48 hrs; how it was run: as §2
Candida albicans [33] = test: Ratio of weight normalized daily dose in candidemia patient to MIC at 48 hrs against Candida albicans; how it was run: as §4
Nakaseomyces glabratus [34] = test: Ratio of weight normalized daily dose in candidemia patient to MIC at 48 hrs against Candida glabrata; how it was run: as §1
Nakaseomyces glabratus [35] = test: Ratio of weight normalized daily dose in candidemia patient to MIC at 24 hrs against Candida glabrata; how it was run: as §1
Candida albicans [36] = test: Ratio of weight normalized daily dose in candidemia patient to MIC at 24 hrs against Candida albicans; how it was run: as §4
Candida [37] = test: Ratio of AUC in non-surviving candidemia patient to MIC at 48 hrs against Candida species; how it was run: as §3
Clavispora lusitaniae [38] = test: Antimicrobial activity against Candida lusitaniae at 48 hrs; how it was run: as §2
Candida [39] = test: Ratio of weight normalized daily dose in surviving candidemia patient to MIC at 24 hrs against Candida species
How it was run: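 Weight-normalized fluconazole daily dose (mg/kg) was divided by the isolate MIC read at 24 h (CLSI M27-A2 broth microdilution, 35°C). Ratios were log10-transformed before analysis. Surviving patients were compared with nonsurvivors, with logistic regression used against mortality.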

Candida albicans [40] = test: Antimicrobial activity against Candida albicans at 24 hrs; how it was run: as §2
Nakaseomyces glabratus [41] = test: Antimicrobial activity against Candida glabrata at 24 hrs; how it was run: as §2
Candida parapsilosis [42] = test: Antimicrobial activity against Candida parapsilosis at 24 hrs; settings: Lodderomyces parapsilosis; how it was run: as §2

OC(Cn1cncn1)(Cn1cncn1)c1ccc(F)cc1F [FLUCONAZOLE]
Ratio (Candida [1]): 7 | Ratio (Candida [2]): 10.7 | Ratio (Homo sapiens [3]): 6.1 | MIC50 (Candida tropicalis [4]): 1 µg/mL (≈ 3.27 µM) | MIC50 (Clavispora lusitaniae [5]): 2 µg/mL (≈ 6.53 µM) | RatioAUC/MIC (Candida albicans [6]): 946 | RatioAUC/MIC (Nakaseomyces glabratus [7]): 182 | RatioAUC/MIC (Candida parapsilosis [8]): 635 | RatioAUC/MIC (Candida tropicalis [9]): 657 | RatioAUC/MIC (Clavispora lusitaniae [10]): 232 | Ratio (Candida albicans [11]): 15.4 | Ratio (Nakaseomyces glabratus [12]): 1.9 | Ratio (Candida parapsilosis [13]): 10.7 | Ratio (Candida tropicalis [14]): 11.4 | Ratio (Clavispora lusitaniae [15]): 3.3 | Activity (Homo sapiens [16]): 16.3% | Activity (Homo sapiens [17]): 36.4% | Activity (Homo sapiens [18]): 0% | Activity (Homo sapiens [19]): 0% | Activity (Homo sapiens [20]): 33.3% | Activity (Homo sapiens [21]): 18% | Activity (Homo sapiens [22]): 18% | Activity (Homo sapiens [23]): 50% | Activity (Homo sapiens [24]): 50% | Activity (Homo sapiens [25]): 50% | Activity (Homo sapiens [26]): 50% | Ratio (Candida [27]): 775 | Ratio (Candida [28]): 614 | MIC50 (Candida albicans [29]): 0.5 µg/mL (≈ 1.63 µM) | MIC90 (Candida albicans [29]): 8 µg/mL (≈ 26.1 µM) | MIC50 (Nakaseomyces glabratus [30]): 0.5 µg/mL (≈ 1.63 µM) | MIC90 (Nakaseomyces glabratus [30]): 8 µg/mL (≈ 26.1 µM) | MIC50 (Candida parapsilosis [31]): 0.5 µg/mL (≈ 1.63 µM) | MIC90 (Candida parapsilosis [31]): 8 µg/mL (≈ 26.1 µM) | MIC50 (Candida tropicalis [32]): 0.5 µg/mL (≈ 1.63 µM) | MIC90 (Candida tropicalis [32]): 8 µg/mL (≈ 26.1 µM) | Ratio (Candida albicans [33]): 13.17 | Ratio (Nakaseomyces glabratus [34]): 1.51 | Ratio (Nakaseomyces glabratus [35]): 1.88 | Ratio (Candida albicans [36]): 15.39 | Ratio (Candida [37]): 496 | MIC50 (Clavispora lusitaniae [38]): 0.5 µg/mL (≈ 1.63 µM) | MIC90 (Clavispora lusitaniae [38]): 8 µg/mL (≈ 26.1 µM) | Activity (Candida [39]): 13.3 | MIC50 (Candida albicans [40]): 0.25 µg/mL (≈ 0.816 µM) | MIC50 (Nakaseomyces glabratus [41]): 4 µg/mL (≈ 13.1 µM) | MIC50 (Candida parapsilosis [42]): 1.25 µg/mL (≈ 4.08 µM)
